These results are taken from ChEMBL document CHEMBL5329186, “Identification of novel 1,2,3-triazole isatin derivatives as potent SARS-CoV-2 3CLpro inhibitors via click-chemistry-based rapid screening” (RSC Med Chem, 2023).

In data set [1] the target is Replicase polyprotein 1ab (Severe acute respiratory syndrome coronavirus 2) (UniProt P0DTD1). Description: Inhibition of SARS-CoV-2 MPro at 5 uM using MCAAVLQSGFR-Lys(Dnp)-Lys-NH2 as substrate incubated for 10 mins by FRET assay. The gist of the method:
(§1)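 3CLpro FRET assay at 5 μM compound, run as the standard protocol (10 min 37 °C preincubation, ex 320/em 405 nm kinetic read). The assay buffer either contained 4 mM DL-dithiothreitol or had none added. Ebselen served as the control.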

The target is the same in data set [2]. Description: Inhibition of SARS-CoV-2 MPro at 5 uM using MCAAVLQSGFR-Lys(Dnp)-Lys-NH2 as substrate in presence of DTT incubated for 10 mins by FRET assay. The gist of the method:
as §1

For data set [3] the target is unchanged. Briefly: Inhibition of SARS-CoV-2 MPro at 1 uM using MCAAVLQSGFR-Lys(Dnp)-Lys-NH2 as substrate incubated for 10 mins by FRET assay relative to control.
The target in data set [4] is Replicase polyprotein 1ab (Severe acute respiratory syndrome coronavirus 2, UniProt P0DTD1). Briefly: Inhibition of SARS-CoV-2 MPro using MCAAVLQSGFR-Lys(Dnp)-Lys-NH2 as substrate incubated for 10 mins by FRET assay. The gist of the method: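 Same 3CLpro FRET protocol (enzyme working 1.5 μM, substrate 500 μM, Tris/NaCl/glycerol buffer pH 7.3, 10 min 37 °C preincubation, ex 320/em 405 nm kinetic read for 10 min). Compounds were tested at 0.1, 0.5, 1 and 5 μM from 5 mM DMSO stocks. IC50 is the average of three independent experiments.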

Another data set has as its system Vero C1008. Briefly: Cytotoxicity against African green monkey Vero E6 assessed as inhibition of cell growth at 20 uM incubated for 26 hrs. Format: toxicity, cell-based. The note with it: chlorocebus sabaeus, vero c1008, 26 h.
The nature of data set [5]: Cytotoxicity against African green monkey Vero E6 assessed as inhibition of cell growth incubated for 26 hrs. It counts as toxicity, cell-based. The note with it: chlorocebus sabaeus, Vero E6 cells (Vero C1008). The gist of the method:
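Vero E6 cells were seeded at 1.7 × 10^4/well in DMEM high glucose/10% FBS and grown 24 h at 37 °C, 5% CO2. Compound was then added in DMEM/5% FBS, final 1% DMSO, for 26 h. Viability was read with the CellTiter 96 aqueous nonradioactive proliferation assay. Values are averages of three or more replicate assays.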

Calls of active or inactive are those of the source. No cut-off for these calls is given here. Where only a bound is given, the exact number is not on record here.

Usually inhibition stands for the percentage by which the read-out fell short of the control. As to `O=c1c2ccccc2[se]n1-c1ccccc1`, the inhibition result in data set [1] is “Active”. Moreover, the inhibition result in data set [2] was “inactive”.

What is called IC50 is the point on the concentration scale where inhibition reaches its midpoint. A word on the CC50: it is the concentration that lowers cell viability or growth by half. In data set [3], `NC(=O)c1ccc2c(c1)C(=O)C(=O)N2Cc1ccc2ccccc2c1` had an inhibition of 87.3%. 300 nM corresponded to half-maximal inhibition in data set [4] (IC50). The Activity result in the data set on Vero C1008 is reported as “Not Active”. The CC50 at 26 h in data set [5] is below 2200 nM. Besides, the inhibition entry in data set [1] and in data set [2] was “Active” throughout.

Consider `NC(=O)c1ccc2c(c1)C(=O)C(=O)N2Cc1cn(Cc2ccc(C(F)(F)F)cc2F)nn1`, for which, in data set [3], the inhibition amounted to 78.1%. In data set [4], half-maximal inhibition (IC50) was put at 530 nM. In the data set on Vero C1008, the Activity result is given as “Not Active”. In addition, the CC50 at 26 h in data set [5] was above 20000 nM.

Molecule `NC(=O)c1ccc2c(c1)C(=O)C(=O)N2Cc1cn(Cc2ccc(S(N)(=O)=O)cc2)nn1` yielded an inhibition in data set [3] of 73.3%. In data set [4], this molecule yielded a half-maximal inhibitory concentration (IC50) of 1120 nM. In addition, the Activity result in the data set with Vero C1008 is reported as “Not Active”. Besides, the CC50 at 26 h in data set [5] was above 20000 nM.

Turning to `NC(=O)c1ccc2c(c1)C(=O)C(=O)N2Cc1cn(Cc2cccc(Cl)c2)nn1`, the inhibition in data set [3] turned out to be 76.4%. In data set [4], this molecule showed a half-inhibitory concentration (IC50) of 440 nM. Also, the Activity result with Vero C1008 is given as “Not Active”. Also, the CC50 at 26 h in data set [5] is above 20000 nM. For the same molecule, the inhibition entry in data set [1] and in data set [2] was “Active” throughout.
